# Measured values pooled from the literature.
# Compare with care: the assays were run in different laboratories.
# Organism: Human immunodeficiency virus 1
# Read-out: viral replication
Compound,assay,test system,conditions,quantity,value
CC(C)Nc1cccnc1N1CCN(C(=O)c2cc3cc(NS(C)(=O)=O)ccc3[nH]2)CC1,inhibitor,human PBMC,clinical isolate,IC50,30.6 nM
CC(C)CN(C[C@@H](O)[C@H](Cc1ccccc1)NC(=O)O[C@H]1CO[C@H]2OCC[C@H]21)S(=O)(=O)c1ccc(N)cc1,,MT2,,IC50,3.3 nM
Cc1c(O)cccc1C(=O)N[C@@H](CSc1ccccc1)[C@H](O)CN1C[C@H]2CCCC[C@H]2C[C@H]1C(=O)NC(C)(C)C,,human PBMC,,IC50,12 nM
CC(C)CN(C[C@@H](O)[C@H](Cc1ccccc1)NC(=O)O[C@H]1CCO[C@H]2OCC[C@H]21)S(=O)(=O)c1ccc(B(O)O)cc1,inhibitor,MT2,,IC50,120 nM
COc1ccccc1NC(=O)c1ccccc1Cl,,MT4,,IC50,> 50000 nM
CC(C)CN(C[C@@H](O)[C@H](Cc1ccccc1)NC(=O)O[C@H]1CCO[C@H]2OCC[C@H]21)S(=O)(=O)c1ccc(C(=O)O)cc1,inhibitor,MT2,,IC50,> 1000 nM
CSCC[C@H](NC(C)=O)C(=O)N[C@@H](CC(C)C)C(=O)N[C@@H](CCCNC(=N)N)C(=O)N[C@@H](Cc1c[nH]c2ccccc12)C(=O)N[C@@H](CO)C(=O)N[C@@H](CCCNC(=N)N)C(=O)N[C@@H](CCCCN)C(=O)N[C@@H](CC(C)C)C(=O)N1CCC[C@H]1C(=O)N[C@@H](CS)C(=O)N[C@H](C(=O)N[C@@H](CO)C(=O)O)C(C)C,inhibitor,TZM-bl,,IC50,> 10000 nM
C[C@@H](O[C@H]1OCCN(Cc2n[nH]c(=O)[nH]2)[C@H]1c1ccc(F)cc1)c1cc(C(F)(F)F)cc(C(F)(F)F)c1,inhibitor,human PBMC,clinical isolate,IC50,6370 nM
Cc1cccc(C)c1OCC(=O)N[C@@H](Cc1ccccc1)[C@@H](O)C[C@H](Cc1ccccc1)NC(=O)[C@H](C(C)C)N1CCCNC1=O,,MT4,,IC50,13 nM
CC(C)c1nc(CN(C)C(=O)N[C@H](C(=O)N[C@@H](Cc2ccccc2)C[C@H](O)[C@H](Cc2ccccc2)NC(=O)OCc2cncs2)C(C)C)cs1,inhibitor,human PBMC,clinical isolate,IC90,92.3 nM
CC(C)CN(C[C@@H](O)[C@H](Cc1ccccc1)NC(=O)O[C@H]1CO[C@H]2OCC[C@H]21)S(=O)(=O)c1ccc(B(O)O)cc1,,MT4,,IC50,48.9 nM
Cc1cn([C@H]2C[C@H](N=[N+]=[N-])[C@@H](CO)O2)c(=O)[nH]c1=O,,human PBMC,clinical isolate,IC90,> 1000 nM
